Jurkat tox 60K – cytotoxic compounds reducing Jurkat cell viability. Jurkat E6.1 viability, ATP luminescence, 48 h. AID 463. inhibition, % at 4 µM. 56,000 tested, 1.2% active;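 active = inhibition above the mean inhibition of all tested compounds plus 3 SD, cut at about 28% in these data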
E coli WT exp – blocks growth of wild type E. coli BW25113. OD600 absorbance. growth inhibition, % at 100 µM. 98,000 tested, 0.15% active. AID 710;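 active = growth inhibition above about 50% at one test dose, limit read from the data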;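 also: growth measured after 20 h incubation at 37 °C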
Ecoli tolC – growth inhibitors of E. coli BW25113 tolC mutant; 65,000 tested, 2.2% active; growth inhibition, % at 10 µM (by protocol); OD615;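 active = growth inhibition at or above a cutoff equal to the mean over every tested compound plus 3 SD, cut at about 60% in these data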;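 also: growth measured after 20 h incubation at 37 °C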
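Test system: E. coli BW25113 ΔtolC::kan bacteria | Medium: Kanamycin-containing LB broth (50 µg/mL) | Dosing: One dose of 10 µM final | Times: 20 h incubation with compound, 37 °C | Detection: Optical density read at 615 nm | Read-out basis: Percent growth inhibition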
HUVEC prolif 384 – blocks proliferation of human endothelial cells; AID 648; viability, % at 10 µM (by protocol); 86,000 tested, 1.1% active; HUVEC proliferation, CellTiter-Glo luminescence, 72 h; stronger effect = lower value;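 active = viability at or below 30%; inactive = viability above 30%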;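 also: 100% = median luminescence of DMSO-only cell control wells on each plate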
H69AR inhibit – growth inhibitors of human H69AR lung tumor cells; H69AR lung tumor viability, ATP luminescence, 72 h; stronger effect = lower value; viability, % at 10 µM; 85,000 tested, 6% active; AID 598;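 active = viability at or below 40%; inactive = viability above 40%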;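 also: multidrug resistant small cell line overexpressing MRP-1 efflux transporter; 100% = mean luminescence of untreated control wells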
Fibroblast inh – blocks proliferation of human lung fibroblasts. LL 47 human lung fibroblast viability, ATP luminescence; stronger effect = lower value. viability, % at 10 µM. 85,000 tested, 1.1% active. AID 719;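 active = viability at or below 50% in the single dose screen; inactive = viability above 50%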;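 also: compound exposure lasted 72 h before the ATP readout; 100% = median luminescence of untreated cell-only wells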
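Test system: LL 47 human lung fibroblasts / Quantity: 1,150 cells in each well / Medium: IMEM growth medium with 15% fetal bovine serum / Incubation: 72 h compound exposure at 37 °C after overnight plating / Detection: CellTiter-Glo luminescence measuring cellular ATP / Read-out: % viability versus median cells-only luminescence / Benchmarks: cell-only wells, no compound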
Active calls of the source: *; . = no result given. An excerpt weighted towards active compounds, which were near 6.4% of everything screened.

SMILES	Jurkat tox 60K	E coli WT exp	Ecoli tolC	HUVEC prolif 384	H69AR inhibit	Fibroblast inh
CCCCn1c(SCC(=O)N2CCCc3ccccc32)nc2c1c(=O)n(C)c(=O)n2C	-1	-2	3	79	63	105
COc1ccc(Nc2nc(N3CCCC3)nc3ccccc23)c(OC)c1	28*	22	55	32	2.1*	105
Cc1cccc(-n2ncc3c(N(C)Cc4ccccc4)ncnc32)c1	6	.	93*	.	.	.
COc1ccc(-c2[nH]ncc2-c2ccc(Cl)cc2)c(O)c1	1	18	98*	52	14*	88
CCCc1nc2sc3ccccc3c(=O)c2c(=O)n1Cc1ccco1	-7	10	70*	78	62	86
O=C(Nc1nc(-c2cc(Cl)sc2Cl)cs1)c1cccs1	3	-12	100*	69	79	97
CCOC(=O)CNC(=O)CSc1nc2ncc(Br)cc2[nH]1	1	0	-18	98	.	112
COc1ccc(-c2nn3c(-c4ccccc4)nnc3s2)cc1	6	-5	14	73	35*	91
OC(COc1ccc(Cl)c2ccccc12)CN1CCN(c2ccccn2)CC1 (stereo not drawn)	.	-6	100*	34	101	105
Cc1ccc(C(=O)CC2(O)C(=O)N(C)c3ccc(Br)cc32)c(C)c1 (stereo not drawn)	2	4	10	83	36*	86
COc1ccc2[nH]c(=O)c(CN(Cc3ccco3)Cc3nnnn3Cc3ccccc3)cc2c1	-7	-11	5	98	.	93
Cn1c(O)c(C=Nc2ccc(Cc3ccncc3)cc2)c(=O)n(C)c1=O	.	.	9	103	92	102
O=C(NCc1cccs1)C1CCCN(c2nc3ccccc3o2)C1 (stereo not drawn)	-1	-3	4	74	76	98
Cc1nc(NC2=NCN(CCc3ccccc3)CN2)nc2c(C)cccc12	2	.	.	1.7*	5.5*	32*
CCCCOn1c(C)c(C(=O)OCC)c2c3nonc3ccc21	-4	.	66*	95	60	94
Cc1cc(C(=O)NCCC(c2ccccc2)c2ccccc2)c(C)o1	.	-1	.	.	.	.
O=C(c1cc(C2CC2)on1)N1CCN(C(c2ccccc2)c2ccccc2)CC1	-6	-4	65*	.	.	.
CC1(C)Cc2ccccc2C(N/N=C/c2cccc(F)c2)=N1	.	0	.	.	.	.
Cc1cccc2cc(C#N)c(SCC(=O)N3CC(=O)Nc4ccccc43)nc12	99*	1	16	.	.	.
CSc1nc2ccc3nc(NC(=O)c4ccccc4)sc3c2s1	.	-13	.	109	32*	97
CC(C)Cn1c(=O)c(C(=O)NCc2ccccn2)c(O)c2ccccc21	0	13	-3	84	29*	92
CC(=O)Oc1cc2c(C(=O)NCCCN3CCOCC3)c(C)oc2c2ccccc12	6	1	2	4.5*	45	4.3*
Cc1ccc(N2C(=O)C(Cl)=C(NCc3ccccc3)C2=O)c(C)c1	.	-7	.	102	102	91
COc1ccc(-c2cc3ccccc3oc2=O)cc1NC(=O)c1ccc(Br)o1	10	0	-22	48	32*	90
Cc1ccc(-c2nn3c(C)nnc3s2)cc1NC(=O)c1ccc(-c2cccc(Cl)c2)o1	4	3	19	36	4.2*	99
SMILES	Jurkat tox 60K	E coli WT exp	Ecoli tolC	HUVEC prolif 384	H69AR inhibit	Fibroblast inh
C=CCN(C(=O)COc1ccccc1)c1nnc(-c2ccncc2)s1	.	5	.	93	98	90
COc1ccccc1S(=O)Cc1ccc(C(=O)NCCc2ccc(Cl)cc2)o1 (stereo not drawn)	-5	2	33	88	102	91
COc1ccc(-c2cc(-c3c(O)c(OC)c4occc4c3OC)[nH]n2)cc1OC	1	6	43	78	26*	63
O=C(OCC#CCSc1nnc(-c2ccc([N+](=O)[O-])cc2)o1)c1cccs1	.	-7	.	91	37*	98
Cc1nn(C)c(C)c1NC(=O)CCCSc1nc(-c2ccco2)cc(C(F)(F)F)n1	.	.	.	99	50	97
CC1CCN(S(=O)(=O)c2ccc3c(c2)CCN3C(=O)CCC(=O)O)CC1	-2	-4	-10	90	91	103
OC(CN1CCOCC1)CN(c1ccccc1)c1ccccc1 (stereo not drawn)	0	5	-7	103	88	87
C=CCn1c(C)cc(C(=O)CSc2nnc(NCc3ccccc3)s2)c1C	4	-21	42	58	25*	53
Cc1nnc(SCc2ccc3c(c2)OCO3)s1	.	8	.	111	106	110
COc1ccc2c(c1)C(C1C(=O)CCCC1=O)c1ccccc1O2 (stereo not drawn)	.	1	.	.	.	.
O=C(C(c1ccccc1)c1ccccc1)N1CCN(Cc2ccco2)CC1	.	.	.	88	98	86
CC(C)CC(=O)Nc1cc(NC(=O)CC(C)C)cc(C(=O)NC(C)(C)C)c1	.	-11	.	93	94	98
O=C(CSc1nc(-c2ccc(F)cc2)cs1)N1CCc2ccccc21	.	-12	.	.	.	.
CCOC(=O)C1CCN(C(c2cccnc2)c2c(NC(=O)c3ccco3)sc(C)c2C)CC1 (stereo not drawn)	34*	-11	77*	88	68	92
COc1ccc(CC(=O)Nc2nccs2)cc1OC	.	.	-5	.	.	.
NC(=O)CSc1nnc(C2CC2)n1-c1ccccc1	.	1	.	83	83	92
O=C(Nc1cccc2cccnc12)c1ccc(Br)o1	-3	7	93*	71	37*	90
O=C(CN1CCCC1)Nc1ccccc1Cl	.	2	.	99	97	105
Cc1noc(C)c1S(=O)(=O)Nc1ccc(C(=O)N2CCCCC2)cc1	.	-5	.	101	94	109
COc1cc2nc(NCC3CCCO3)n3nc(-c4cccnc4)nc3c2cc1OC (stereo not drawn)	4	-2	16	71	21*	87
COc1ccc(C2N(C(=O)CN3CCOCC3)CCN2S(=O)(=O)c2ccccc2)cc1 (stereo not drawn)	1	-2	-11	87	22*	.
Fc1ccc(Br)cc1C1C=C(c2ccc(Br)s2)Nc2ncnn21 (stereo not drawn)	1	-13	69*	52	29*	56
N#CCSc1nc2c(sc(=S)n2Cc2ccco2)c(=O)n1-c1ccc(F)cc1	.	-9	25	88	40*	74
Cc1[nH]n2c(=O)cc(C(C)C)nc2c1-c1ccccc1	-11	-7	54	58	14*	66
CCCCCCCCOC(=O)C1=C(C)Nc2nnnn2C1c1cccs1 (stereo not drawn)	.	-3	.	2.5*	62	100
Cc1occc1-c1nnc(SCC(=O)c2ccc(F)cc2)o1	1	-2	13	95	84	90
C=CCOC(=O)C1=C(C)NC(SCC(=O)Nc2ccc(C)c(Cl)c2)=C(C#N)C1c1ccco1 (stereo not drawn)	.	-2	7	61	7.0*	17*
Cn1c(=O)[nH]c(=O)c2c1nc(Br)n2Cc1ccccc1Cl	5	2	-7	101	27*	97
COc1ccc(NC(=O)c2ccco2)cc1NC(=O)c1cccnc1	7	-1	-6	96	90	105
CCOCCCNS(=O)(=O)c1ccc(-n2cnnn2)c(OC)c1	.	0	.	103	108	98

Assay outcomes (PubChem BioAssay)
